Experiments:
Rattus norvegicus [1] = test: Antiinflammatory activity in Wistar rat assessed as inhibition of carrageenan-induced paw edema at equimolar ip dose relative […] diclofenac sodium administered 1 hr before carrageenan challenge measured after 3 hrs relative to control; assay type: functional
Procedure, shortened: (§1)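 Wistar rats (100–120 g), 5 per group, were dosed ip either at equimolar […] or at three graded doses to derive ED50. Vehicle-only rats served as controls. After 1 h, 0.05 mL 1% carrageenin in saline (made 24 h earlier) was injected subplantar into the right hind paw and saline into the left. At 3 h, rats were killed and both paws cut and weighed. Right-over-left % weight increase gave % oedema reduction versus control.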

Rattus norvegicus [2] = test: Antiinflammatory activity in ip dosed Wistar rat assessed as inhibition of carrageenan-induced paw edema administered 1 hr before carrageenan challenge measured after 3 hrs relative to control; assay type: functional; procedure, shortened: as §1
Rattus norvegicus [3] = test: Antiinflammatory activity in Wistar rat assessed as inhibition of carrageenan-induced paw edema at 75 mg/kg, ip administered 1 hr before carrageenan challenge measured after 3 hrs relative to control; assay type: functional; conditions: route intraperitoneal; procedure, shortened: as §1
[4] = Therapeutic index, ED50 for antiinflammatory activity to LD50 for acute toxicity in Wistar rat; conditions: read-out: TI
Rattus norvegicus [5] = test: Antiinflammatory activity in Wistar rat assessed as inhibition of carrageenan-induced paw edema at 37 mg/kg, ip administered 1 hr before carrageenan challenge measured after 3 hrs relative to control; assay type: functional; conditions: route intraperitoneal; procedure, shortened: as §1
[6] = Acute toxicity in ip dosed Wistar rat assessed as mortality after 24 hrs; assay type: organism-based; conditions: in vivo
Rattus norvegicus [7] = test: Antiinflammatory activity in Wistar rat assessed as inhibition of carrageenan-induced paw edema at 30 mg/kg, ip administered 1 hr before carrageenan challenge measured after 3 hrs relative to control; assay type: functional; conditions: route intraperitoneal; procedure, shortened: as §1
Rattus norvegicus [8] = test: Gastrointestinal toxicity in Wistar rat assessed as length of elongated ulcer at equimolar po dose relative […] diclofenac sodium qd for 5 days measured after 10 hrs last post dose; assay type: organism-based; conditions: in vivo
Procedure, shortened: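 Rats, 5 per group, were given oral equimolar doses ([…]) daily for 5 days. They were killed by ether overdose 10 h after the last dose. Stomachs were rinsed with saline, opened along the greater curvature and examined under a ×10 hand lens. Ulcer number and summed ulcer length were recorded per animal, and the mean was taken as ulcer index.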

Mus musculus [9] = test: Analgesic activity in Swiss albino mouse assessed as inhibition of acetic acid-induced writhing at 37 mg/kg, po administered 2 hrs before acetic acid challenge measured after 20 mins relative to control; assay type: functional
Procedure, shortened: (§2)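 Swiss albino mice of either sex (20–25 g), in groups of 6, were housed at 22 ± 2 °C on a 12 h light/dark cycle. Drug was given orally and vehicle alone to negative controls. After 2 h, 0.2 mL 3% acetic acid was injected ip. Writhes were counted over 20 min, and % reduction in writhe number versus the control group was calculated.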

Mus musculus [10] = test: Analgesic activity in Swiss albino mouse assessed as inhibition of acetic acid-induced writhing at 100 mg/kg, po administered 2 hrs before acetic acid challenge measured after 20 mins relative to control; assay type: functional; procedure, shortened: as §2
Mus musculus [11] = test: Analgesic activity in Swiss albino mouse assessed as inhibition of acetic acid-induced writhing at 45 mg/kg, po administered 2 hrs before acetic acid challenge measured after 20 mins relative to control; assay type: functional; procedure, shortened: as §2
Rattus norvegicus [12] = test: Antiinflammatory activity in Wistar rat assessed as inhibition of carrageenan-induced paw edema at 45 mg/kg, ip administered 1 hr before carrageenan challenge measured after 3 hrs relative to control; assay type: functional; conditions: route intraperitoneal; procedure, shortened: as §1
Rattus norvegicus [13] = test: Antiinflammatory activity in Wistar rat assessed as inhibition of carrageenan-induced paw edema at […], ip administered 1 hr before carrageenan challenge measured after 3 hrs relative to control; assay type: functional; procedure, shortened: as §1
Mus musculus [14] = test: Analgesic activity in Swiss albino mouse assessed as inhibition of acetic acid-induced writhing at 50 mg/kg, po administered 2 hrs before acetic acid challenge measured after 20 mins relative to control; assay type: functional; procedure, shortened: as §2
Rattus norvegicus [15] = test: Antiinflammatory activity in Wistar rat assessed as inhibition of carrageenan-induced paw edema at 50 mg/kg, ip administered 1 hr before carrageenan challenge measured after 3 hrs relative to control; assay type: functional; conditions: route intraperitoneal; procedure, shortened: as §1

SMILES | inhibition (INH) (Rattus norvegicus [1]) [%] | other results
CCOC(=O)C(C)O/N=C(C)/C=C/c1ccc(OC)cc1 (centres undefined) | 21.66 | 
CC(/C=C/c1ccccc1)=N\OCC(=O)NC(C)C | 30.93 | 
CC(/C=C/c1ccccc1)=N\OC(C)C(N)=O (centres undefined) | 63.23 | ED50 (Rattus norvegicus [2]): 34.3 mg/kg; inhibition in vivo at 75 mg/kg (Rattus norvegicus [3]): 69.1%; selectivity ratio [4]: 20.1; inhibition in vivo at 37 mg/kg (Rattus norvegicus [5]): 63.2%; LD50 at 24 h [6]: 745 mg/kg; inhibition in vivo at 30 mg/kg (Rattus norvegicus [7]): 37.7%; Activity (Rattus norvegicus [8]): 0.3 mm; inhibition in vivo at 37 mg/kg (Mus musculus [9]): 53.6%; inhibition in vivo at 100 mg/kg (Mus musculus [10]): 82.5%
CC(/C=C/c1ccc(Cl)cc1)=N\OCC(=O)Nc1ccccc1 | 29.45 | 
COc1ccc(/C=C/C(C)=N/OC(C)C(=O)O)cc1 (centres undefined) | 45.38 | 
CCOC(=O)CO/N=C(C)/C=C/c1ccc(OC)cc1 | 22.14 | 
CCOC(=O)C(C)O/N=C(C)/C=C/c1ccccc1 (centres undefined) | 33.2 | 
COc1ccc(/C=C/C(C)=N/OCC(N)=O)cc1 | 38.21 | 
CC(/C=C/c1ccc(Cl)cc1)=N\OC(C)C(N)=O (centres undefined) | 57.54 | 
CC(/C=C/c1ccc(Cl)cc1)=N\OC(C)C(=O)O (centres undefined) | 66.7 | ED50 (Rattus norvegicus [2]): 29.9 mg/kg; inhibition in vivo at 75 mg/kg (Rattus norvegicus [3]): 75.2%; selectivity ratio [4]: 24.9; LD50 at 24 h [6]: 745 mg/kg; inhibition in vivo at 30 mg/kg (Rattus norvegicus [7]): 45.1%; inhibition in vivo at 45 mg/kg (Mus musculus [11]): 20.3%; Activity (Rattus norvegicus [8]): 8.1 mm; inhibition in vivo at 45 mg/kg (Rattus norvegicus [12]): 66.7%; inhibition in vivo at 100 mg/kg (Mus musculus [10]): 39.1%
CC(/C=C/c1ccc(Cl)cc1)=N\OCC(N)=O | 50.77 | 
CC(/C=C/c1ccccc1)=N\OCC(N)=O | 49.71 | 
COc1ccc(/C=C/C(C)=N/OCC(=O)Nc2ccccc2)cc1 | 42.91 | 
CCOC(=O)CO/N=C(C)/C=C/c1ccc(Cl)cc1 | 26.23 | 
COc1ccc(/C=C/C(C)=N/OCC(=O)Nc2ccc(Cl)cc2)cc1 | 43.32 | 
CC(/C=C/c1ccccc1)=N\OCC(=O)O | 45.62 | 
COc1ccc(/C=C/C(C)=N/OCC(=O)NC(C)C)cc1 | 41.68 | 
COc1ccc(/C=C/C(C)=N/OCC(=O)Nc2ccc(OC)cc2)cc1 | 37.25 | 
CC(/C=C/c1ccc(Cl)cc1)=N\OCC(=O)O | 50.57 | 
COc1ccc(/C=C/C(C)=N/OC(C)C(=O)NN)cc1 (centres undefined) | 38.76 | 

SMILES | inhibition (INH) (Rattus norvegicus [1]) [%] | other results
COc1ccc(/C=C/C(C)=N/OCC(=O)NN)cc1 | 24.44 | 
COc1ccc(/C=C/C(C)=N/OC(C)C(N)=O)cc1 (centres undefined) | 58.53 | 
CC(/C=C/c1ccccc1)=N\OCC(=O)Nc1ccccc1 | 35.43 | 
COc1ccc(NC(=O)CO/N=C(C)/C=C/c2ccccc2)cc1 | 49.64 | 
CC(/C=C/c1ccc(Cl)cc1)=N\OC(C)C(=O)NN (centres undefined) | 43.49 | 
CC(/C=C/c1ccc(Cl)cc1)=N\OCC(=O)NN | 21.76 | 
CC(/C=C/c1ccccc1)=N\OC(C)C(=O)O (centres undefined) | 40.85 | 
COc1ccc(/C=C/C(C)=N/OC(C)C(=O)NC(C)C)cc1 (centres undefined) | 27.53 | 
CC(/C=C/c1ccc(Cl)cc1)=N\OCC(=O)Nc1ccc(Cl)cc1 | 40.89 | 
COc1ccc(/C=C/C(C)=N/OCC(=O)O)cc1 | 7.35 | 
O=C([O-])Cc1ccccc1Nc1c(Cl)cccc1Cl.[Na+] [DICLOFENAC SODIUM] |  | ED50 (Rattus norvegicus [2]): 30.6 mg/kg; inhibition in vivo at 75 mg/kg (Rattus norvegicus [3]): 80.2%; inhibition (INH) (Rattus norvegicus [13]): 72.13%; inhibition in vivo at 30 mg/kg (Rattus norvegicus [7]): 46%; inhibition in vivo at 50 mg/kg (Mus musculus [14]): 71.1%; Activity (Rattus norvegicus [8]): 7.9 mm; inhibition in vivo at 50 mg/kg (Rattus norvegicus [15]): 72.1%
CC(/C=C/c1ccccc1)=N\OCC(=O)NN | 29.01 | 
CC(/C=C/c1ccccc1)=N\OC(C)C(=O)NC(C)C (centres undefined) | 37.38 | 
COc1ccc(NC(=O)CO/N=C(C)/C=C/c2ccc(Cl)cc2)cc1 | 48.16 | 
CC(/C=C/c1ccccc1)=N\OC(C)C(=O)NN (centres undefined) | 56.27 | 
CC(/C=C/c1ccc(Cl)cc1)=N\OCC(=O)NC(C)C | 28.49 | 
CCOC(=O)C(C)O/N=C(C)/C=C/c1ccc(Cl)cc1 (centres undefined) | 44.52 | 
CC(/C=C/c1ccc(Cl)cc1)=N\OC(C)C(=O)NC(C)C (centres undefined) | 42.84 | 
CCOC(=O)CO/N=C(C)/C=C/c1ccccc1 | 29.76 | 
CC(/C=C/c1ccccc1)=N\OCC(=O)Nc1ccc(Cl)cc1 | 28.66 | 

— ChEMBL document CHEMBL1157028, “Synthesis and anti-inflammatory activity of novel (substituted)benzylidene acetone oxime ether derivatives: molecular modeling study” (Eur J Med Chem, 2010)
